Measured values published in ChEMBL document CHEMBL5653613 (Mol Cancer Ther, 2013).
Calls of active or inactive are those of the source. No cut-off for these calls is given here.

What was measured:
[1] = biological target: Hepatocyte growth factor receptor (Homo sapiens, UniProt P08581); experiment: Inhibition of MET (unknown origin)
[2] = biological target: Macrophage-stimulating protein receptor (Homo sapiens, UniProt Q04912); experiment: Inhibition of RON (unknown origin)
T47D [3] = experiment: Induction of polyploidy in human T47D cells at 5 uM incubated for 72 hrs by microscopic analysis; type: functional, cell-based
How it was run: (§1)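 Cells stained with Hema-3 and photographed under a light microscope with CCD camera. Polyploid cells scored as percent of the population.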

ZR-75-1 [4] = experiment: Induction of polyploidy in human ZR-75-1 cells at 5 uM incubated for 72 hrs by microscopic analysis; type: functional, cell-based; how it was run: as §1
MCF7 = experiment: Induction of polyploidy in human MCF7 cells at 5 uM incubated for 72 hrs by microscopic analysis; type: functional, cell-based; how it was run: as §1
T47D [5] = experiment: Induction of cell cycle arrest in human T47D cells at 5 umol/L preincubated for 24 hrs followed by extensive compound washout and subsequent culturing in compound-free media measured for 60 to 120 mins by immunofluorescence staining based analysis; type: functional; settings: dose 5.0 µmol/L
How it was run: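 T-47D cells were treated at 37°C with 5 µmol/L for 24 h, washed extensively, then cultured in DMEM with 10% FBS for 30, 60 and 120 min. α- and γ-tubulin were detected by immunofluorescence with DAPI, imaged at 400×. The control was a 24 h preincubation with 5 µmol/L RO-3306. One of 2 experiments.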

ZR-75-1 [6] = experiment: Cytotoxicity against human ZR-75-1 cells assessed as inhibition of cell viability incubated for 72 hrs by MTS assay; type: functional, cell-based
How it was run: (§2)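 Untreated cells were seeded at 5,000 cells/well in 96-well plates and run as the control. They were exposed in triplicate for 72 h to graded doxorubicin, bleomycin, cisplatin, paclitaxel or methotrexate (nmol/L range). Viability was read by MTS assay and IC50 was calculated.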

T47D [7] = experiment: Cytotoxicity against human T47D cells assessed as inhibition of cell viability incubated for 72 hrs by MTS assay; type: functional, cell-based; how it was run: as §2

Sequence of Macrophage-stimulating protein receptor (Q04912 25-304 limits assumed): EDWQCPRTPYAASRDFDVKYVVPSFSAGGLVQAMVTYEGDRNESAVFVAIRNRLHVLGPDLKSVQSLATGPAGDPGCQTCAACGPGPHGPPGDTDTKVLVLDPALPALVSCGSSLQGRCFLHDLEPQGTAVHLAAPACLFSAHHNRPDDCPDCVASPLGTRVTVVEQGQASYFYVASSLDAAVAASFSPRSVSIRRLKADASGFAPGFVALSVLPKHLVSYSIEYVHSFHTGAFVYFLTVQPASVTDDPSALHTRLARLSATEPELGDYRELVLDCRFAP
Sequence of Macrophage-stimulating protein receptor (Q04912 310-1400 limits assumed): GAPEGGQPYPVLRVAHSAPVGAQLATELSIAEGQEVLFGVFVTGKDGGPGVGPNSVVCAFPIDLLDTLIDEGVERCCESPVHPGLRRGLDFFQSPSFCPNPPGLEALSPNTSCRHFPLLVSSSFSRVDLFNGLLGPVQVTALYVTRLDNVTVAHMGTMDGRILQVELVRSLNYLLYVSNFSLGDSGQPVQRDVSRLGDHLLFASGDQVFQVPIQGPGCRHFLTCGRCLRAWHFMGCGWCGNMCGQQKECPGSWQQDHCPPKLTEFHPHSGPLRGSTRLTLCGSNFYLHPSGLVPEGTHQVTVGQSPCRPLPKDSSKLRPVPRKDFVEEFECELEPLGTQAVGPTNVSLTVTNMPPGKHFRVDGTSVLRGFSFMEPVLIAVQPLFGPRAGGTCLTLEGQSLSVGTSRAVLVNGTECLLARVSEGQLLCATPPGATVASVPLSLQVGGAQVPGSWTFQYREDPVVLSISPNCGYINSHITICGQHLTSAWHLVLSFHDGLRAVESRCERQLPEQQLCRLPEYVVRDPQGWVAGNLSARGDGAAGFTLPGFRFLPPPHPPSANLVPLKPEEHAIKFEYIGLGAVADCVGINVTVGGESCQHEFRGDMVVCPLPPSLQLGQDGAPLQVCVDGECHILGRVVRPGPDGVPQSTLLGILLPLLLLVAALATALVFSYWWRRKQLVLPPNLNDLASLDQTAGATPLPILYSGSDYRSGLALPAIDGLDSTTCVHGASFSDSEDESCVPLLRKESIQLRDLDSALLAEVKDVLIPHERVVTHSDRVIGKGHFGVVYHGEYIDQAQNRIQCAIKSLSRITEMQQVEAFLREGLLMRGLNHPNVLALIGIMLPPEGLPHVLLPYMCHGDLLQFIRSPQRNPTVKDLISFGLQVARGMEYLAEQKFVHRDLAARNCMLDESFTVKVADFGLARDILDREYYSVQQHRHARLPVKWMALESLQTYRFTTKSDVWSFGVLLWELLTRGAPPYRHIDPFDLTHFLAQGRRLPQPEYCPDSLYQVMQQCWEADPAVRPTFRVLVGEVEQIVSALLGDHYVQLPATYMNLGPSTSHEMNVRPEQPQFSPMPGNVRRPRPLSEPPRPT
Sequence of Hepatocyte growth factor receptor (P08581 whole entry): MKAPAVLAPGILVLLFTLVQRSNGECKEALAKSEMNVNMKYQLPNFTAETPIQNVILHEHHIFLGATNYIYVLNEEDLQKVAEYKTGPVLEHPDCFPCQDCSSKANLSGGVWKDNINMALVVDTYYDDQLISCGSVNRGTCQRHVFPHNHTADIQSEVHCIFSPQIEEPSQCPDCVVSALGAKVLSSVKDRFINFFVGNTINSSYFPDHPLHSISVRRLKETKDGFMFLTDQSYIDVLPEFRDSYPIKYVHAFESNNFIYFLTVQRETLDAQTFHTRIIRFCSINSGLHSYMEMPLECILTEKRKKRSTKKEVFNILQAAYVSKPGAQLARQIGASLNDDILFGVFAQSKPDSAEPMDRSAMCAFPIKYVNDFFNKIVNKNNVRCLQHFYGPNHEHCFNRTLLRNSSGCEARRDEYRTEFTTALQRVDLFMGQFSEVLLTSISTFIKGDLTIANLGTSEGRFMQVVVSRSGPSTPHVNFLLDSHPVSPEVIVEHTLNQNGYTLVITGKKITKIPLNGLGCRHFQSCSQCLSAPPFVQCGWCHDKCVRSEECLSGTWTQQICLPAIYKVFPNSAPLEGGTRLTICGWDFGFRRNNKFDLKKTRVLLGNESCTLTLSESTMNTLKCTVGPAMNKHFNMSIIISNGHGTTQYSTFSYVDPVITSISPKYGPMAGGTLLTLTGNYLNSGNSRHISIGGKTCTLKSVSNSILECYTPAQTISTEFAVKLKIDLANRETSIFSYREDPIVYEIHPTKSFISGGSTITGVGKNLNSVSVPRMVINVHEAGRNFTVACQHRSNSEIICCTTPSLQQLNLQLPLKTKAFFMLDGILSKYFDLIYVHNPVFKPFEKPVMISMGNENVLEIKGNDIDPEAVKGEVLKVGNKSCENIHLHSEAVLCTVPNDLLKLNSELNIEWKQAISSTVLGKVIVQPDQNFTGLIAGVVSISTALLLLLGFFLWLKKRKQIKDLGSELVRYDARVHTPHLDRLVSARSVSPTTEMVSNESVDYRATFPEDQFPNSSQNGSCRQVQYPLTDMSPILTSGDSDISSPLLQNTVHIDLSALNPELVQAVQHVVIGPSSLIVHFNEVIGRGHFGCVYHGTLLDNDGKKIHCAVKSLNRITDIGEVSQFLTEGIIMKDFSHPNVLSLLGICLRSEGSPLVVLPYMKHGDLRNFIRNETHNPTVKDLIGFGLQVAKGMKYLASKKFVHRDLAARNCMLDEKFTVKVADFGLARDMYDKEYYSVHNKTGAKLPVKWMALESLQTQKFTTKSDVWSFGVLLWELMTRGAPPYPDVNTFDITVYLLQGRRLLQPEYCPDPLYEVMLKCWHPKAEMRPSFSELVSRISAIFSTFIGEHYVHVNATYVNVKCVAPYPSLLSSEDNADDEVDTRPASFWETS

Compound: COc1ccc2c(Oc3ccc(NC(=O)c4c(C)n(CC(C)(C)O)n(-c5ccccc5)c4=O)cc3F)ccnc2c1
- IC50 [1]: 0.004 µM
- IC50 [2]: 0.009 µM
- Activity (T47D [3]): inactive
- Activity (ZR-75-1 [4]): inactive
- Activity (MCF7): inactive

Compound: Cc1[nH]c(/C=C2\C(=O)Nc3ccc(S(=O)(=O)Cc4c(Cl)cccc4Cl)cc32)c(C)c1C(=O)N1CCC[C@@H]1CN1CCCC1
- Activity (T47D [3]): inactive
- Activity (ZR-75-1 [4]): inactive
- Activity (MCF7): inactive

Compound: O=C1N=C(NCc2cccs2)S/C1=C\c1ccc2ncccc2c1
- Activity (T47D [5]): inactive

Compound: COc1cccc2c1C(=O)c1c(O)c3c(c(O)c1C2=O)C[C@@](O)(C(=O)CO)C[C@@H]3O[C@H]1C[C@H](N)[C@H](O)[C@H](C)O1 [DOXORUBICIN]
- IC50 (ZR-75-1 [6]; Homo sapiens, ZR-75-1, 72 h): 0.453 µM
- IC50 (T47D [7]; Homo sapiens, T47D, 72 h): 0.264 µM

Compound: CN(Cc1cnc2nc(N)nc(N)c2n1)c1ccc(C(=O)N[C@@H](CCC(=O)O)C(=O)O)cc1 [METHOTREXATE]
- IC50 (ZR-75-1 [6]; Homo sapiens, ZR-75-1, 72 h): 0.066 µM
- IC50 (T47D [7]; Homo sapiens, T47D, 72 h): 0.0644 µM

Compound: CC(=O)O[C@H]1C(=O)[C@@]2(C)[C@H]([C@H](OC(=O)c3ccccc3)[C@]3(O)C[C@H](OC(=O)[C@H](O)[C@@H](NC(=O)c4ccccc4)c4ccccc4)C(C)=C1C3(C)C)[C@]1(OC(C)=O)CO[C@@H]1C[C@@H]2O [PACLITAXEL]
- IC50 (ZR-75-1 [6]; Homo sapiens, ZR-75-1, 72 h): 0.0062 µM
- IC50 (T47D [7]; Homo sapiens, T47D, 72 h): 0.004 µM

Compound: BLEOMYCIN
- IC50 (ZR-75-1 [6]; zr-75-1): 0.165 µM
- IC50 (T47D [7]; t47d): 0.129 µM
